From ChEMBL document CHEMBL4513216, “Probing the Open Global Health Chemical Diversity Library for Multistage-Active Starting Points for Next-Generation Antimalarials” (ACS Infect Dis, 2020) come the findings set out here.

The data set can be described thus: Toxicity liver stage against HepG2, at 10uM. The data set is classed as cell-based. Also noted: test concentration 10 uM, cell line HepG2-A16-CD81EGFP. The following applies: human, HepG2-A16-CD81EGFP cells; read-out: INHIBITION
Put shortly:
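Uninfected HepG2-A16-CD81EGFP cells, 3 × 10^3 per well, 1536-well, plated on prespotted compound at 10 μM final, parasite-free screening media added to match infected plates; puromycin 10 μM positive, DMSO 0.5% negative; run in parallel with 48 h PbLuc assay at 37 °C, 5% CO2; viability by CellTiter-Glo luminescence, normalized to controls.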
Take `O=C(c1ccncc1)N1CCC2(CC1)CCN(C(=O)c1cccnc1)C2`: the cytotoxicity at 10 µM was -93%.

Regarding `CC(=O)c1ccc(Cl)c(Cl)c1OCC(=O)NC(N)=O`, the cytotoxicity at 10 µM is 7.49%.

As to `CN1CCN(C(=O)[C@H]2C[C@H]3[C@H](CCN3Cc3cccs3)O2)CC1`, the cytotoxicity at 10 µM is -7.64%.

As to `Cn1cc(CN2C[C@H]3CCC[C@@H](CNc4ncccn4)[C@H]3C2)cn1`, the cytotoxicity at 10 µM is -2.57%.

Take `O=C1CCc2cc(NC(=O)C3CCCN3c3nccs3)ccc2N1` (stereo not given): the cytotoxicity at 10 µM was -10.8%.

With `CCOC(=O)[C@@H]1[C@@H](O)C(=O)N(C)C12CCN(C(=O)OC)CC2`, the cytotoxicity at 10 µM was 1.97%.

Take `CC(=O)N(Cc1ncc(C)o1)C1CCN(CCc2ccncc2)C1` (stereo not given): the cytotoxicity at 10 µM is 1.3%.

In the case of `COc1ccc2c(ccn2CCC(=O)NCCCC(=O)O)c1`, the cytotoxicity at 10 µM is 5.7%.

Take `CCn1c(C)nnc1CN(C)C1CCN(Cc2c(C)noc2C)C1` (stereo not given): the cytotoxicity at 10 µM turned out to be 0.317%.

Consider `Cc1nc(CN2C(=O)CCC23CCN(c2ncccc2C)CC3)cs1`, for which the cytotoxicity at 10 µM was -2.07%.

For `Cc1nc(C(C)C)sc1C(=O)N1CCN(C2CCSCC2)CC1`, the cytotoxicity at 10 µM was determined as 6.62%.

Turning to `CNC(=O)COc1ccc(CNCc2ccc(F)cc2F)cc1`, the cytotoxicity at 10 µM was -8.6%.

In the case of `CN(C)CCC1CCN(c2cc(N3CCCC3CO)ncn2)CC1` (stereo not given), the cytotoxicity at 10 µM is -6.27%.

For `O=S1(=O)C[C@@H]2[C@H](C1)N(Cc1cc(F)cc(Cl)c1)CCN2CCO`, the cytotoxicity at 10 µM is -4.71%.

Consider `COCCN1CCC(NC(=O)Nc2cccc(F)c2)C1` (stereo not given), for which the cytotoxicity at 10 µM is -0.898%.

Consider `N#CCCCS(=O)(=O)NC1(c2cccc(Cl)c2)CC1`, for which the cytotoxicity at 10 µM is -1.39%.

On to `Cc1cnn(CC2CN(Cc3cccc(C(N)=O)c3)CCO2)c1` (stereo not given), for which the cytotoxicity at 10 µM was -1.52%.

Regarding `O=C(CSC1=NS(=O)(=O)c2cc(F)ccc2N1)c1ccc(Cl)cc1`, the cytotoxicity at 10 µM was 10.3%.

On to `CC(=O)N1CCc2ncc(CNC(=O)C3CCC3)n2CC1`, for which the cytotoxicity at 10 µM was 7.48%.

On to `Cc1cccnc1CN1CC[C@H](Oc2cccc(F)c2)[C@@](C)(O)C1`, for which the cytotoxicity at 10 µM is -5.77%.

For the molecule `O=C(O)[C@@H]1CN(C2CCCC2)C[C@H]1C1CC1`, the cytotoxicity at 10 µM was -147%.

As to `O=C(Cc1cn2ccsc2n1)N1CCCC(n2cncn2)C1` (stereo not given), the cytotoxicity at 10 µM is -5.97%.

Take `COc1ccc(-c2cc(C3CCCCCN3S(C)(=O)=O)on2)cc1` (stereo not given): the cytotoxicity at 10 µM was 0.46%.

As for `O=C1CCCN1CCCC(=O)N1CCCC(Cc2cccnc2)C1` (stereo not given), the cytotoxicity at 10 µM is -4.5%.

As for `COc1cccc(-c2cc(NCC(=O)O)nc3[nH]ccc23)n1`, the cytotoxicity at 10 µM came out at 8.09%.

For the molecule `OC1CCCOC12CCN(c1ncccn1)CC2` (stereo not given), the cytotoxicity at 10 µM is 3.73%.

As to `CCC(CO)N(Cc1ccccn1)Cc1c[nH]nc1-c1ccc(F)cc1` (stereo not given), the cytotoxicity at 10 µM is -1.83%.

Turning to `NC(=O)NCC1CCCCN1C(=O)c1ccc(Cl)s1` (stereo not given), the cytotoxicity at 10 µM was -12.1%.

Turning to `CC(C)Cn1nnnc1SC(C(=O)NCc1cccnc1)C(C)C` (stereo not given), the cytotoxicity at 10 µM was -4.05%.

In the case of `Cc1nc(C2CN(Cc3ccc(F)cc3Br)CCO2)no1` (stereo not given), the cytotoxicity at 10 µM was -4.75%.

With `CCN(C(=O)c1nc2c(s1)CCCN2C)C(C)C`, the cytotoxicity at 10 µM turned out to be 4.37%.

Turning to `O=C(NCCCNC(=O)c1cccc(O)c1)Nc1ccc(F)cc1F`, the cytotoxicity at 10 µM was -11%.

`Cc1cnc(NC(=O)N2CCC(N3CCCCC3=O)CC2)s1`: the cytotoxicity at 10 µM was -0.772%.

Turning to `Cc1nn(Cc2ccc(C(=O)NCCCN3CCCC3=O)o2)c(C)c1Cl`, the cytotoxicity at 10 µM was -10.2%.

Take `COCCN1CCC(CNC(=O)C2(C#N)CCCC2)CC1`: the cytotoxicity at 10 µM worked out at 6.93%.

In the case of `CCc1ccccc1OCCNCCc1c[nH]cn1`, the cytotoxicity at 10 µM amounted to 4.69%.

`Cc1cc(C(=O)Nc2ccc(-c3nnc(N(C)C)o3)cc2)oc1C`: the cytotoxicity at 10 µM worked out at 0.11%.

In the case of `CCNC(=O)NC(=O)CN1CCOC(c2cccc(Br)c2)C1` (stereo not given), the cytotoxicity at 10 µM came to 1.83%.

Regarding `Cc1cnc(C(=O)N2CC[C@H]3[C@@H]2CCC(=O)N3c2cccnc2)cn1`, the cytotoxicity at 10 µM is -81.9%.

`O=C(c1ccc(Cl)cc1)N1CCC(N2CCOC2=O)CC1`: the cytotoxicity at 10 µM stood at 7.72%.

In the case of `CC(=O)c1ccc(N2CCN(C(=O)c3cnn4c3OCCC4)CC2)cc1`, the cytotoxicity at 10 µM was found to be 8.44%.

As to `CCn1ncc(CNc2[nH]cnc3nncc2-3)c1C`, the cytotoxicity at 10 µM stood at 2.76%.

As for `O=C(O)[C@@H]1CN(C(=O)c2ccc3[nH]nnc3c2)C[C@H]1c1cccc(F)c1`, the cytotoxicity at 10 µM was -8.66%.

In the case of `Cc1cc(NC(=O)NCCc2ccc3c(c2)OCCO3)n(C)n1`, the cytotoxicity at 10 µM is -0.838%.

With `Cc1cc(C)n(C2CCCN(C(=O)c3cc(C4CC4)on3)C2)n1` (stereo not given), the cytotoxicity at 10 µM is -1.11%.

For the molecule `CNS(=O)(=O)CCn1cc(-c2cc3c(cc2OC)CCC3)nn1`, the cytotoxicity at 10 µM was -2.12%.

With `Cc1c[nH]c(C(=O)N2CCn3nc(C(=O)NC4CC4)cc3C2)n1`, the cytotoxicity at 10 µM is -2.66%.

With `CN1CCN(c2ncccc2N)CC1`, the cytotoxicity at 10 µM turned out to be 11.5%.

As for `CCN1CCC(NC(=O)CN2CCCC2Cn2cc(C)cn2)CC1` (stereo not given), the cytotoxicity at 10 µM was -8.84%.

For the molecule `C[C@@H]1CN(C(=O)c2c[nH]c(=O)c(Cl)c2)CC[C@@]1(O)C1CCOCC1`, the cytotoxicity at 10 µM is 1.09%.

Take `O=C1CC2(CCN(C(=O)c3ccccn3)C2)Nc2ccccc2N1` (stereo not given): the cytotoxicity at 10 µM is 10.9%.

Consider `COc1cccc(CC(C)NC(=O)NCCNC(C)=O)c1` (stereo not given), for which the cytotoxicity at 10 µM is 7.89%.

As to `CCCC1CCCN(Cc2csc(-c3cnn(C)c3)n2)CC1` (stereo not given), the cytotoxicity at 10 µM was -1.47%.

With `O=C([C@H]1C[C@@H]2CCN(C3CCOCC3)C[C@@H]2O1)N1CCOCC1`, the cytotoxicity at 10 µM is -2.56%.

Regarding `COc1cc(OC)cc(C2CCN(CC(=O)NCC(F)(F)F)C2)c1` (stereo not given), the cytotoxicity at 10 µM came out at 2.29%.

Consider `COCC1CN(S(=O)(=O)c2ccccc2)Cc2ncnn2C1` (stereo not given), for which the cytotoxicity at 10 µM is -117%.

With `Cc1cccc(OCCNC(=O)CN2CCCC2Cn2cccn2)c1` (stereo not given), the cytotoxicity at 10 µM was -9.46%.

On to `Cc1ncsc1CN1C[C@H](OCc2ccncc2)[C@H]2OCCC[C@H]21`, for which the cytotoxicity at 10 µM was -139%.

For the molecule `CCN(Cc1ccncc1)C(=O)c1cn(CCCc2ccccc2)nn1`, the cytotoxicity at 10 µM was found to be 3%.

On to `Cc1ccnc(C(NC(=O)c2oc(C)nc2C)C2CC2)n1` (stereo not given), for which the cytotoxicity at 10 µM is -0.392%.

Turning to `O=C(COc1ccc(C(F)(F)F)cc1)NS(=O)(=O)c1cccnc1`, the cytotoxicity at 10 µM is -7.44%.

Consider `Cc1nc([C@H]2C[C@@H]3CCN(Cc4scnc4C)C[C@H]3O2)no1`, for which the cytotoxicity at 10 µM was -129%.

Consider `CC(Cc1cncs1)Nc1ncnc2cccc(F)c12` (stereo not given), for which the cytotoxicity at 10 µM came out at 17.5%.

With `CCS(=O)(=O)c1ccccc1C(=O)NCC1Cc2ccccc2O1` (stereo not given), the cytotoxicity at 10 µM was -0.561%.

`COc1cccc(CN2CCCC(Nc3cccc(F)c3)C2)c1O` (stereo not given): the cytotoxicity at 10 µM was -10.2%.

For the molecule `c1ccc(Cc2nc(CN3CCCC3Cn3cncn3)cs2)cc1` (stereo not given), the cytotoxicity at 10 µM is -2.54%.

Take `N#Cc1cccc(CN2C(=O)C3(CCNCC3)Nc3ccccc32)c1`: the cytotoxicity at 10 µM was found to be 0.529%.

Regarding `Cc1cc(Cn2cc(C#N)c(=O)c3ccccc32)no1`, the cytotoxicity at 10 µM worked out at 5.76%.

As for `CN(Cc1ccc(C#N)cc1)C(=O)c1ccnc(OC2CCC2)c1`, the cytotoxicity at 10 µM was 7.59%.

Turning to `CNC(=O)C(C)(C)N1CCC[C@H]1C(=O)NCCN(C)C`, the cytotoxicity at 10 µM was 2.2%.
